{
  "source": "ChEMBL document CHEMBL3297651",
  "about": "“Plumbagin downregulates Wnt signaling independent of p53 in human colorectal cancer cells” (J Nat Prod, 2014)",
  "key": {"SW480 [1]": {"system": "SW480", "assay": "Cytotoxicity against human SW480 cells assessed as cell viability after 24 hrs by MTT assay", "type": "functional, cell-based", "outline": "(§1)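 Cells seeded at 5000/well in 96-well plates, adhered overnight, then exposed to compound for 24 or 48 h (0−20 μM for SW480/SW620; 0−30 μM for HCT116 p53+/+ and p53−/−). MTT (5 mg/mL) added for 3.5 h, formazan dissolved in DMSO, OD read at 570 nm with 655 nm reference. Means ± SE from three independent experiments; IC50 derived from viability curves.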"}, "SW480 [2]": {"system": "SW480", "assay": "Cytotoxicity against human SW480 cells assessed as cell viability after 48 hrs by MTT assay", "type": "functional, cell-based", "outline": "as §1"}, "SW-620 [3]": {"system": "SW-620", "assay": "Cytotoxicity against human SW620 cells assessed as cell viability after 24 hrs by MTT assay", "type": "functional, cell-based", "outline": "as §1"}, "SW-620 [4]": {"system": "SW-620", "assay": "Cytotoxicity against human SW620 cells assessed as cell viability after 48 hrs by MTT assay", "type": "functional, cell-based", "outline": "as §1"}, "SW-620 [5]": {"system": "SW-620", "assay": "Inhibition of proto-oncogene protein Wnt/beta-catenin in human SW620 cells assessed as downregulation of TCF/LEF promoter transcriptional activity after 24 hrs by TOPFlash luciferase reporter gene assay", "type": "cell-based", "outline": "(§2)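 3 × 10^4 cells/well transfected with TOPFlash or FOPFlash plus Renilla plasmids (200 ng) by lipofectin in serum- and antibiotic-free DMEM. After 6 h, compound added in complete DMEM for 24 h (SW620 1−3 μM; HCT116 lines 5 and 10 μM), DMSO control. Dual luciferase read by photon counting, firefly normalized to Renilla; means ± SE, three independent experiments, Student t-test.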"}, "SW-620 [6]": {"system": "SW-620", "assay": "Inhibition of proto-oncogene protein Wnt/beta-catenin in human SW620 cells assessed as downregulation of mutant TCF/LEF promoter transcriptional activity at 1 to 3 uM after 24 hrs by FOPFlash luciferase reporter gene assay", "type": "cell-based", "outline": "as §2"}, "SW480 [7]": {"system": "SW480", "assay": "Inhibition of proto-oncogene protein Wnt/beta-catenin in human SW480 cells assessed as downregulation of TCF/LEF promoter transcriptional activity after 24 hrs by TOPFlash luciferase reporter gene assay", "type": "cell-based"}, "SW480 [8]": {"system": "SW480", "assay": "Inhibition of proto-oncogene protein Wnt/beta-catenin in human SW480 cells assessed as downregulation of mutant TCF/LEF promoter transcriptional activity at 1 to 3 uM after 24 hrs by FOPFlash luciferase reporter gene assay", "type": "cell-based"}, "SW-620 [9]": {"system": "SW-620", "assay": "Inhibition of proto-oncogene protein Wnt in human SW620 cells assessed as downregulation of beta-catenin protein expression at 6 uM after 24 hrs by Western blot analysis", "type": "cell-based", "outline": "(§3)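 10^6 cells/well in six-well plates treated 24 h with compound (6 μM SW620; 10 μM HCT116 lines) or DMSO control. Lysed 1 h on ice in Tris/NaCl/Triton/deoxycholate buffer with phosphatase and protease inhibitors; 50−75 μg protein on 8−10% SDS-PAGE, PVDF, primary antibodies 1:1000 overnight 4 °C, HRP secondaries 1:10 000, chemiluminescence; β-actin loading control; three independent experiments.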"}, "SW-620 [10]": {"system": "SW-620", "assay": "Inhibition of proto-oncogene protein Wnt in human SW620 cells assessed as downregulation of p300 protein expression at 6 uM after 24 hrs by Western blot analysis", "type": "cell-based", "outline": "as §3"}, "SW-620 [11]": {"system": "SW-620", "assay": "Inhibition of proto-oncogene protein Wnt in human SW620 cells assessed as downregulation of TCF7L2 protein expression at 6 uM after 24 hrs by Western blot analysis", "type": "cell-based", "outline": "as §3"}, "SW-620 [12]": {"system": "SW-620", "assay": "Inhibition of proto-oncogene protein Wnt in human SW620 cells assessed as downregulation of Bcl9l protein expression at 6 uM after 24 hrs by Western blot analysis", "type": "cell-based", "outline": "as §3"}, "SW480 [13]": {"system": "SW480", "assay": "Inhibition of proto-oncogene protein Wnt in human SW480 cells assessed as downregulation of beta-catenin protein expression at 6 to 10 uM after 24 hrs by Western blot analysis", "type": "cell-based"}, "SW480 [14]": {"system": "SW480", "assay": "Inhibition of proto-oncogene protein Wnt in human SW480 cells assessed as downregulation of p300 protein expression at 6 to 10 uM after 24 hrs by Western blot analysis", "type": "cell-based"}, "SW480 [15]": {"system": "SW480", "assay": "Inhibition of proto-oncogene protein Wnt in human SW480 cells assessed as downregulation of TCF7L2 protein expression at 6 to 10 uM after 24 hrs by Western blot analysis", "type": "cell-based"}, "SW480 [16]": {"system": "SW480", "assay": "Inhibition of proto-oncogene protein Wnt in human SW480 cells assessed as downregulation of Bcl9l protein expression at 6 to 10 uM after 24 hrs by Western blot analysis", "type": "cell-based"}, "SW-620 [17]": {"system": "SW-620", "assay": "Inhibition of proto-oncogene protein Wnt/beta-catenin in human SW620 cells assessed as downregulation of c-Myc protein expression at 6 uM after 24 hrs by Western blot analysis relative to control", "type": "cell-based", "outline": "as §3"}, "SW-620 [18]": {"system": "SW-620", "assay": "Inhibition of proto-oncogene protein Wnt/beta-catenin in human SW620 cells assessed as downregulation of cyclin D1 protein expression at 6 uM after 24 hrs by Western blot analysis relative to control", "type": "cell-based", "outline": "as §3"}, "SW-620 [19]": {"system": "SW-620", "assay": "Inhibition of proto-oncogene protein Wnt/beta-catenin in human SW620 cells assessed as downregulation of vimentin protein expression at 6 uM after 24 hrs by Western blot analysis relative to control", "type": "cell-based", "outline": "as §3"}, "HCT-116 [20]": {"system": "HCT-116", "assay": "Cytotoxicity against human HCT116 cells expressing p53 assessed as cell viability after 24 hrs by MTT assay", "type": "functional, cell-based", "details": "HCT-116, 24 h", "outline": "as §1"}, "HCT-116 [21]": {"system": "HCT-116", "assay": "Cytotoxicity against p53-deficient human HCT116 cells assessed as cell viability after 24 hrs by MTT assay", "type": "functional, cell-based", "details": "HCT-116, 24 h", "outline": "as §1"}, "HCT-116 [22]": {"system": "HCT-116", "assay": "Inhibition of proto-oncogene protein Wnt/beta-catenin in human HCT116 cells expressing p53 assessed as downregulation of TCF/LEF promoter transcriptional activity at 5 to 10 uM after 24 hrs by TOPFlash/FOPFlash luciferase reporter gene assay", "type": "cell-based", "outline": "as §2"}, "HCT-116 [23]": {"system": "HCT-116", "assay": "Inhibition of proto-oncogene protein Wnt/beta-catenin in p53-deficient human HCT116 cells assessed as downregulation of TCF/LEF promoter transcriptional activity at 5 to 10 uM after 24 hrs by TOPFlash/FOPFlash luciferase reporter gene assay", "type": "cell-based", "outline": "as §2"}, "HCT-116 [24]": {"system": "HCT-116", "assay": "Inhibition of proto-oncogene protein Wnt in human HCT116 cells expressing p53 assessed as downregulation of beta-catenin protein expression at 10 uM after 24 hrs by Western blot analysis relative to control", "type": "cell-based", "outline": "as §3"}, "HCT-116 [25]": {"system": "HCT-116", "assay": "Inhibition of proto-oncogene protein Wnt in p53-deficient human HCT116 cells assessed as downregulation of beta-catenin protein expression at 10 uM after 24 hrs by Western blot analysis relative to control", "type": "cell-based", "outline": "as §3"}, "SW-620 [26]": {"system": "SW-620", "assay": "Upregulation of HBP1 protein expression in human SW620 cells at 6 uM after 24 hrs by Western blot analysis relative to control", "type": "functional", "outline": "as §3"}, "HCT-116 [27]": {"system": "HCT-116", "assay": "Upregulation of HBP1 protein expression in human HCT116 cells expressing p53 at 10 uM after 24 hrs by Western blot analysis", "type": "functional, cell-based", "outline": "as §3"}, "HCT-116 [28]": {"system": "HCT-116", "assay": "Upregulation of HBP1 protein expression in p53-deficient human HCT116 cells at 10 uM after 24 hrs by Western blot analysis", "type": "functional, cell-based", "outline": "as §3"}},
  "note": "Calls of active or inactive are those of the source. No cut-off for these calls is given here.",
  "data": [
    {"smiles": "CC1=CC(=O)c2c(O)cccc2C1=O", "note": "[PLUMBAGIN]", "values": [
      {"measurement": "Activity", "setting": "SW480 [1]", "value": "Dose-dependent effect"},
      {"measurement": "IC50", "setting": "SW480 [1]; SW480, 24 h", "value": 12, "unit": "µM"},
      {"measurement": "Activity", "setting": "SW480 [2]", "value": "Dose-dependent effect"},
      {"measurement": "IC50", "setting": "SW480 [2]; SW480, 48 h", "value": 7.3, "unit": "µM"},
      {"measurement": "Activity", "setting": "SW-620 [3]", "value": "Dose-dependent effect"},
      {"measurement": "IC50", "setting": "SW-620 [3]; SW-620, 24 h", "value": 7.7, "unit": "µM"},
      {"measurement": "Activity", "setting": "SW-620 [4]", "value": "Dose-dependent effect"},
      {"measurement": "IC50", "setting": "SW-620 [4]; SW-620, 48 h", "value": 7.4, "unit": "µM"},
      {"measurement": "inhibition", "setting": "SW-620 [5]", "value": "Dose-dependent effect"},
      {"measurement": "inhibition", "setting": "SW-620 [6]", "value": "inactive"},
      {"measurement": "inhibition", "setting": "SW480 [7]", "value": "Dose-dependent effect"},
      {"measurement": "inhibition", "setting": "SW480 [8]", "value": "inactive"},
      {"measurement": "inhibition", "setting": "SW-620 [9]", "value": "Active"},
      {"measurement": "inhibition", "setting": "SW-620 [10]", "value": "Active"},
      {"measurement": "inhibition", "setting": "SW-620 [11]", "value": "Active"},
      {"measurement": "inhibition", "setting": "SW-620 [12]", "value": "Active"},
      {"measurement": "inhibition", "setting": "SW480 [13]", "value": "Active"},
      {"measurement": "inhibition", "setting": "SW480 [14]", "value": "Active"},
      {"measurement": "inhibition", "setting": "SW480 [15]", "value": "Active"},
      {"measurement": "inhibition", "setting": "SW480 [16]", "value": "Active"},
      {"measurement": "inhibition", "setting": "SW-620 [17]", "value": 50, "unit": "%"},
      {"measurement": "inhibition", "setting": "SW-620 [18]", "value": 50, "unit": "%"},
      {"measurement": "inhibition", "setting": "SW-620 [19]", "value": 50, "unit": "%"},
      {"measurement": "IC50", "setting": "HCT-116 [20]", "value": 20, "unit": "µM"},
      {"measurement": "IC50", "setting": "HCT-116 [21]", "value": 20, "unit": "µM"},
      {"measurement": "inhibition", "setting": "HCT-116 [22]", "value": "Active"},
      {"measurement": "inhibition", "setting": "HCT-116 [23]", "value": "Active"},
      {"measurement": "inhibition", "setting": "HCT-116 [24]", "value": 33, "unit": "%"},
      {"measurement": "inhibition", "setting": "HCT-116 [25]", "value": 20, "unit": "%"},
      {"measurement": "fold change (FC)", "setting": "SW-620 [26]", "value": 1.68},
      {"measurement": "Activity", "setting": "HCT-116 [27]", "value": "Active"},
      {"measurement": "Activity", "setting": "HCT-116 [28]", "value": "Active"}
    ]}
  ]
}
